UBC13 polyUb = UBC13 polyubiquitin chain formation inhibitors, primary screen, biochemical, TR-FRET, uHTS; Ubiquitin-conjugating enzyme E2 N (Homo sapiens), P61088; inhibition, % at 20 µM; hit rate 0.47% among 330,000; in the data active means inhibition above about 45%, passing the limit was not always enough
Target sequence (P61088 whole entry, looked up): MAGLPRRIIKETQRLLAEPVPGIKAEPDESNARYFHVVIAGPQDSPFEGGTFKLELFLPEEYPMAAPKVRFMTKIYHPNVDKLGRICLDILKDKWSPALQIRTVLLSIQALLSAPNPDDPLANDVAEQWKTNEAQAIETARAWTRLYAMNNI
CHOP UPR activ = activators of apoptotic CHOP UPR arm, primary screen, cell-based, CHO-CHOP luciferase reporter, luminescence, uHTS. UPR activation; percent of tunicamycin response over DMSO baseline. activation, % at 10 µM. hit rate 0.34% among 330,000. AID 449763, 2010;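 active means at 10 µM dose, activation of 40% or more, normalized to positive control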;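 further: 100% = tunicamycin at 10 µg/mL and 0% = DMSO alone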
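Assay system: CHO cells with stable CHOP pathway luciferase reporter; Buffer or medium: F12 plus 10% serum; Times: 16-18 h cell attachment, then 6 h compound exposure, 37 °C; Signal: luciferase luminescence; Read-out basis: percent activation relative to tunicamycin control; Control set: tunicamycin high control, DMSO low control.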
Apaf1 inhib = inhibitors of human Apaf-1 apoptosome, primary screen, biochemical, DEVD-Rh110 fluorescence, uHTS | Apoptotic protease-activating factor 1 (Homo sapiens), O14727 | AID 489030, 2010 | hit rate 0.71% among 330,000 | inhibition, % at 20 µM | reconstituted apoptosome caspase-3 activity; active means inhibition of at least 40% at 20 µM;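 further: plate controls were DMSO wells for no effect and DEVD-CHO caspase inhibitor wells for full effect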
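Material: cell-free apoptosome with Apaf-1, procaspase-3 and caspase-9; Buffer or medium: Hepes pH 7.5 with detergent and BSA; Reagent: cytochrome c trigger plus (Z-DEVD)2-Rh110 caspase-3 substrate; Times: compound with Apaf-1, dATP, procaspase-3 30 min, then 50 min reaction, room temperature; Technique: Rh110 fluorescence intensity.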
XBP1 UPR activ = activators of adaptive XBP1 UPR arm, primary screen, cell-based, CHO-XBP1 luciferase reporter, luminescence, uHTS | hit rate 0.33% among 330,000 | AID 463104, 2010 | IRE1-XBP1 UPR activation; percent of tunicamycin response, DMSO as zero | activation, % at 20 µM;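 active means versus positive control, 20 µM dose yields 30% or more activation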;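 further: 100% = tunicamycin at 10 µg/mL and 0% = DMSO only wells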
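Signal: luciferase luminescence; Assay system: CHO-XBP1 luciferase reporter cells; Amount: one thousand reporter cells per well; Dosing: 20 µM single concentration, DMSO 1%; Benchmarks: high control tunicamycin 10 µg/mL final, low control DMSO vehicle only; Schedule: 6 h compound exposure at 37 °C, 5% CO2; Evaluation: percent activation relative to tunicamycin reference.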
Mdm2 MdmX PPI = inhibitors of human Mdm2-MdmX association, primary screen, cell-based, luminescence, split luciferase, SaOS-2, uHTS; Protein Mdm4 (Homo sapiens) + E3 ubiquitin-protein ligase Mdm2 (Homo sapiens), …; SaOS-2 split-luciferase Mdm2/MdmX complementation; inhibition, % at 8 µM; hit rate 3% among 330,000;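 active means inhibition of at least 50% at 8 µM in the primary screen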
Mdm2-MdmX conf = Mdm2-MdmX complex disruptors, retested hits, confirmation, luminescence, single concentration | shares compounds with Mdm2 MdmX PPI | Mdm2-MdmX binding, luminescent assay | inhibition, % at 8 µM | hit rate 55% among 10,000; in the data active means inhibition above about 40%
FLuc counter = full-length luciferase signal inhibition, confirmation, counter-screen for Mdm2/MdmX interaction inhibitor project, cell-based, single concentration, SaOS-2; shares compounds with Mdm2 MdmX PPI; SaOS-2 full-length luciferase counterscreen, luminescence; inhibition, % at 8 µM; hit rate 77% among 6,200; AID 504607, 2011;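 active means mean inhibition at 8 µM reaching about 37%, which flags the compound as non-specific, limit read from the data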;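 further: p53-null SaOS-2 cells with luciferase driven by a doxycycline-inducible promoter; compound on cells about two nights before reading with doxycycline added after day one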
Starred values were filed as active, the others as inactive; nt = no result shown. In the library only some 4.1% were active in any assay of this set; here they are far more common.

SMILES | UBC13 polyUb | CHOP UPR activ | Apaf1 inhib | XBP1 UPR activ | Mdm2 MdmX PPI | Mdm2-MdmX conf | FLuc counter
COC(=O)c1nn(-c2ccccc2)c(=O)cc1Oc1ccccc1 | -9 | 0 | 2 | 2 | -11 | nt | nt
C=CC[C@@H](CC(=O)N[C@H](CO)Cc1ccccc1)C(=O)NC[C@H](OC(=O)[C@@H](CC=C)Cc1ccc(F)cc1)c1ccccc1 | -4 | 17 | 4 | 0 | 59* | 55* | 62*
COCC(C)n1c(C)cc(C(=O)COC(=O)c2cc(=O)[nH]c3ccccc23)c1C (stereo unspecified) | -6 | -4 | 18 | -6 | 58* | 68* | 97*
CCC(=O)NC1=C(NC(C)c2ccccc2)C(=O)c2ccccc2C1=O (stereo unspecified) | -72 | -2 | 5 | 1 | 8 | nt | nt
CCC(C)(C)N(C(=O)CCC(=O)Nc1cc(C)on1)C(C(=O)NC(C)(C)C)c1ccc(OC)cc1 (stereo unspecified) | 0 | -1 | -5 | 2 | -7 | nt | nt
CCCc1nnc(SCC(=O)O)n1CC | 22 | -1 | -6 | -1 | -13 | nt | nt
COc1ccc(OC)c2[nH]c(C(=O)N/N=C/c3ccccc3O)cc12 | -4 | 2 | 11 | -1 | 82* | 71* | 32
CCC(=O)N/C(N)=N/c1nc(C)c2cc(C)c(C)cc2n1 | 9 | 4 | -15 | -1 | 74* | 57* | 69*
Cc1cccc(Nc2nnc(-c3ccc(N4CCOCC4)c([N+](=O)[O-])c3)c3ccccc23)c1 | -33 | -2 | 24 | 4 | 60* | 37 | 84*
Cc1csc(NC(=O)c2cc(-c3ccco3)nc3ccccc23)n1 | -3 | 0 | 11 | -1 | -50 | nt | nt
Clc1cccc(-c2ccc(C3Nc4cccc5cccc(c45)N3)o2)c1 | -55 | -1 | 25 | 22 | 23 | nt | nt
O=C(CCl)N1c2ccccc2SCC1c1ccccc1 (stereo unspecified) | 2 | -7 | 9 | -14 | 99* | 54* | 19
C=CCC(Nc1ccccc1)C12C=CC(O1)C(C(=O)OC)=C2C(=O)OC (stereo unspecified) | 3 | 35 | -4 | -12 | 89* | 46* | 31
O=C(CCl)N1CCN(C(=O)C2COc3ccccc3O2)CC1 (stereo unspecified) | 13 | 31 | -9 | -8 | 67* | 30 | nt
CC1=CC(C)(C)n2c(O)c(C3=NC(=S)NC3=O)c3cc(OC(=O)c4cccc5ccccc45)cc1c32 | -23 | 4 | 6 | 9 | 77* | 14 | nt
O=C(CCC(=O)Nc1ccc(F)cc1)N/N=C/c1ccccc1 | 4 | 2 | 1 | -2 | 8 | nt | nt
CCCCn1c(N)c(N(CC(C)C)C(=O)CSCc2cccc(C)c2)c(=O)[nH]c1=O | -2 | -2 | 9 | 0 | 24 | nt | nt
CCOC(=O)c1ccc(N2CC(O)=C(c3nc4ccccc4c(=O)[nH]3)C2=N)cc1 | 6 | -1 | 11 | -2 | 13 | nt | nt
CCCn1c(=O)c2[nH]c(-c3ccc(OCC(=O)Nc4ccc(C#N)cc4)cc3)nc2n(CCC)c1=O | -35 | 2 | -10 | -8 | 53* | 22 | nt
COc1ccccc1NC(=O)/C=C\c1ccco1 | -11 | 5 | -25 | -4 | -3 | nt | nt
Cc1ccc(C(=O)NCC(=O)OCC(=O)Nc2ccccc2[N+](=O)[O-])cc1 | 10 | -3 | -19 | 1 | 16 | nt | nt
Cc1cnc(C(=O)NC2CC(C)(C)Cc3c2cnn3-c2cccc(F)c2)cn1 (stereo unspecified) | -5 | 2 | -1 | -6 | 14 | nt | nt
Nc1cc(C(=O)O)c(Oc2ccc(Cl)cc2Cl)cc1C(=O)O | 10 | -2 | 0 | -2 | -7 | nt | nt
COc1ccc(OCc2cc(C(=O)N[C@H]3CCCCNC3=O)no2)c(Cl)c1 | 2 | 4 | -3 | 8 | 1 | nt | nt
CCCOC1CCCN(C(=O)c2cc(COc3ccc(F)c(F)c3)on2)C1 (stereo unspecified) | -6 | 3 | 18 | -3 | -62 | nt | nt
SMILES | UBC13 polyUb | CHOP UPR activ | Apaf1 inhib | XBP1 UPR activ | Mdm2 MdmX PPI | Mdm2-MdmX conf | FLuc counter
C=C1CCc2c([nH]c3ccc(OCC(C)C)cc23)C1=O | 1 | -5 | 19 | -3 | 98* | 32 | nt
O=[N+]([O-])c1nn(-c2ccc3c(c2)OCCO3)n(O)c1=Nc1ccc(Cl)cc1 | -12 | -5 | -3 | -8 | 86* | 92* | 51*
C/C(=N/Nc1ccccc1[N+](=O)[O-])c1ccc(C)c([N+](=O)[O-])c1 | -4 | 6 | 1 | 0 | 70* | 16 | nt
FC(F)(F)c1cccc(NC(=S)NCc2ccc(Cl)cc2)c1 | 9 | -1 | 15 | -1 | 83* | 22 | nt
Cc1cnn(-c2cc(N/N=C/c3ccccc3Cl)ncn2)c1 | -5 | 2 | 2 | -1 | 63* | -2 | nt
CN(C(=O)COC(=O)/C=C/c1ccc2ccccc2n1)c1c(N)n(Cc2ccccc2)c(=O)[nH]c1=O | 5 | 0 | -2 | -1 | 26 | nt | nt
COc1cccc(/C=C/C(=O)OCC(=O)Nc2ccc(Cl)cn2)c1 | -5 | 1 | 14 | 0 | -13 | nt | nt
CCCOCCOC(=O)c1[nH]c2c(c1C)C(=O)CC(c1cc(OC)ccc1OC)C2 (stereo unspecified) | -9 | 0 | 9 | 18 | 59* | 52* | 83*
COc1cc2cc(CN(CCc3cccc(C)c3)C(=S)NCCCN(C)C)c(=O)[nH]c2cc1OC | 10 | 0 | 10 | -1 | 52* | 26 | nt
COc1cc(/C=C2/OC(=O)c3cc([N+](=O)[O-])ccc32)cc(OC)c1OC | 1 | 1 | 4 | 5 | 67* | 0 | nt
O=C1c2ccccc2C(=O)N1CCc1ccccn1 | 3 | 3 | -10 | 2 | 20 | nt | nt
O=C(COC(=O)Cc1c(Cl)cccc1Cl)Nc1ccc(OC(F)(F)F)cc1 | 5 | 1 | 13 | -2 | -14 | nt | nt
COc1ccccc1C(=O)Nc1c(C(=O)N(CCN(C)C)Cc2ccco2)oc2ccccc12 | 27 | 3 | 18 | -1 | 62* | 27 | nt
O=C(/C=C/c1ccco1)NC(=S)Nc1cccc(-c2nc3ccccc3o2)c1 | -18 | -2 | 6 | 2 | 59* | 53* | 92*
O=C(N/N=C1\CCCc2ccccc21)C(O)c1ccccc1 (stereo unspecified) | 1 | -1 | -6 | 1 | -14 | nt | nt
